Source: ChEMBL document CHEMBL1151701, “Discovery of new pyridoacridine alkaloids from Lissoclinum cf. badium that inhibit the ubiquitin ligase activity of Hdm2 and stabilize p53” (Bioorg Med Chem, 2008)
Active and inactive are the calls of the source. The calls are words filed in the database; no cut-off is given here.

Legend:
[1] = molecular target: T1, E3 ubiquitin-protein ligase Mdm2 (Homo sapiens, UniProt Q00987); assay: Inhibition of GST fused human Hdm2 assessed as polyubiquitylation by electrochemiluminescence assay
Method in brief: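 Cell-free ubiquitylation. Lysate GST-Hdm2 captured on glutathione-coated wells for 1 h at RT. E1/UbcH5B were pre-charged with ubiquitin, ATP and DTT in PBS for 30 min, then added with sample for 30 min at RT. Read-out was ruthenium anti-polyubiquitin electrochemiluminescence, normalised between no-inhibitor (0%) and EDTA (100%). Tested at 100–0.02 µg/mL in quadruplicate.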
Target sequence in this assay (Q00987 whole entry, the tested form may be a part): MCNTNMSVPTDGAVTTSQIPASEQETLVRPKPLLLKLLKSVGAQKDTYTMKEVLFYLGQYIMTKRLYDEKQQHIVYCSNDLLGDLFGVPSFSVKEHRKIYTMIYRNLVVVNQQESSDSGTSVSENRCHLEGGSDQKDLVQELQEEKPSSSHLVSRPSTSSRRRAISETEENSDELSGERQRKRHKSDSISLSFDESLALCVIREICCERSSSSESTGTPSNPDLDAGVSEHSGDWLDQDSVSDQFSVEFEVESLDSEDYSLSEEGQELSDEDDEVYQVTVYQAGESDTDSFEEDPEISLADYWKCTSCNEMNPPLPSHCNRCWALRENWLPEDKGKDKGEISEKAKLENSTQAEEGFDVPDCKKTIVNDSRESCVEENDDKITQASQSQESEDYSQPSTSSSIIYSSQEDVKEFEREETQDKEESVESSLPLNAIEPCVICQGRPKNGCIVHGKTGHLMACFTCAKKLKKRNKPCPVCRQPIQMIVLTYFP

[2] = molecular target: T1, E3 ubiquitin-protein ligase Mdm2; assay: Inhibition of GST fused human Hdm2 in human RPE cells assessed as increase in p53 level at 1 to 10 uM after 8 hrs by immunoblotting; assay type: cell-based
Method in brief: (§1)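 Tert-immortalized human retinal pigment epithelial (RPE) cells exposed to compound (1–10 µM) or 50 µM ALLN for 8 h. Cells lysed in RIPA buffer, post-nuclear supernatants resolved by SDS-PAGE, then immunoblotted for p53, Hdm2 and β-actin as loading control.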
Target sequence in this assay (Q00987 whole entry, looked up, the tested form may be a part): as the sequence (Q00987 whole entry, the tested form may be a part) above

[3] = molecular target: T1, E3 ubiquitin-protein ligase Mdm2; assay: Inhibition of GST fused human Hdm2 in human RPE cells at 1 to 10 uM after 8 hrs by immunoblotting; assay type: cell-based; method in brief: as §1
Target sequence in this assay (Q00987 whole entry, looked up, the tested form may be a part): as the sequence (Q00987 whole entry, the tested form may be a part) above

A9 = assay: Cytotoxicity against p53-deficient mouse A9 cells at 5 to 20 uM after 20 hrs by trypan blue exclusion assay; assay type: cell-based; conditions: a9, 20 h
Method in brief: (§2)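 p53-deficient (A9) and wild-type p53 (C8) mouse embryo fibroblasts treated 20 h with compound at 5–20 µM. Cell death by trypan blue exclusion. Mean and standard deviation of three independent experiments.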

[4] = Cytotoxicity against human RPE cells transformed with adenovirus E1A at 3 to 25 uM after 17 hrs by trypan blue exclusion assay; assay type: cell-based
Method in brief: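 Parental RPE and adenovirus E1A-transformed RPE cells incubated 17 h with compound (3–25 µM) or 1 µg/ml adriamycin. Cell death scored by trypan blue exclusion. Mean and standard deviation of three independent experiments.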

[5] = Cytotoxicity against wild type p53-proficient mouse C8 cells at 5 to 20 uM after 20 hrs by trypan blue exclusion assay; assay type: cell-based; conditions: c8, 20 h; method in brief: as §2
[6] = molecular target: T1, E3 ubiquitin-protein ligase Mdm2; assay: Inhibition of GST fused human Hdm2 in human RPE cells assessed as increase in p53 level at 10 uM after 8 hrs by immunoblotting
Target sequence in this assay (Q00987 whole entry, looked up, the tested form may be a part): as the sequence (Q00987 whole entry, the tested form may be a part) above

[7] = molecular target: T1, E3 ubiquitin-protein ligase Mdm2; assay: Inhibition of GST fused human Hdm2 in human HCT 116 cells expressing wild type p53 assessed as prevention of N-acetyl-leucyl-leucyl-norleucinal-induced accumulation of ubiquitylated p53 accumulation; assay type: cell-based
Target sequence in this assay (Q00987 whole entry, looked up, the tested form may be a part): as the sequence (Q00987 whole entry, the tested form may be a part) above

HCT-116 [8] = assay: Cytotoxicity against p53-deficient human HCT 116 cells at 5 to 20 uM after 20 hrs by trypan blue exclusion assay; assay type: functional, cell-based
[9] = molecular target: T1, E3 ubiquitin-protein ligase Mdm2; assay: Inhibition of Hdm2-mediated p53 degradation in human U2-OS cells co-transfected with p53-Hdm2 after 8 hrs by immunoblotting; assay type: cell-based; conditions: U2OS
Target sequence in this assay (Q00987 whole entry, looked up, the tested form may be a part): as the sequence (Q00987 whole entry, the tested form may be a part) above

U2OS = assay: Induction of apoptosis in human U2OS cells assessed as activation of p53-dependent transactivation by luciferase reporter gene assay at 1 to 10 uM after 22 hrs; assay type: functional, cell-based
Method in brief: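 U2OS-pG13 p53-reporter cells incubated 22 h with compound (1–10 µM) or 1 µg/ml adriamycin. Cells lysed in reporter lysis buffer and spun at 14,000 g for 20 min; luciferase activity of supernatant read as RLU. Mean and standard deviation of three independent experiments.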

HCT-116 [10] = assay: Cytotoxicity against p53-proficient human HCT 116 cells at 5 to 20 uM after 20 hrs by trypan blue exclusion assay; assay type: functional, cell-based
[11] = molecular target: T1, E3 ubiquitin-protein ligase Mdm2; assay: Inhibition of GST fused human Hdm2 in human RPE cells after 8 hrs by immunoblotting; assay type: cell-based; method in brief: as §1
Target sequence in this assay (Q00987 whole entry, looked up, the tested form may be a part): as the sequence (Q00987 whole entry, the tested form may be a part) above

[12] = molecular target: T1, E3 ubiquitin-protein ligase Mdm2; assay: Inhibition of Hdm2-mediated p53 degradation in human U2OS cells co-transfected with p53-Hdm2 at 50 uM after 8 hrs by immunoblotting; assay type: cell-based
[13] = molecular target: T1, E3 ubiquitin-protein ligase Mdm2; assay: Inhibition of GST fused human Hdm2 in human RPE cells at 10 uM after 8 hrs by immunoblotting
[14] = molecular target: T1, E3 ubiquitin-protein ligase Mdm2; assay: Inhibition of GST fused human Hdm2 in human RPE cells assessed as increase in p53 level after 8 hrs by immunoblotting; assay type: cell-based; method in brief: as §1
[15] = molecular target: T1, E3 ubiquitin-protein ligase Mdm2; assay: Inhibition of GST fused human Hdm2 expressed in p53 and mdm2-deficient mouse embryo fibroblasts under control of p53-independent promotor at 10 uM after 8 hrs by immunoblotting
Method in brief: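 p53−/−mdm2−/− mouse embryo fibroblasts transiently transfected with Hdm2 plasmid under a CMV promoter. 48 h later they were treated with 10 µM compound for 8 h, and Hdm2 and β-actin were measured by immunoblotting.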

[16] = molecular target: T1, E3 ubiquitin-protein ligase Mdm2; assay: Inhibition of GST fused human Hdm2 in human RPE cells assessed as increase in p53 level at 1 uM after 8 hrs by immunoblotting; assay type: cell-based; method in brief: as §1
[17] = Cytotoxicity against human RPE cells assessed as increase in p53 level at 10 uM after 8 hrs by immunoblotting; assay type: cell-based; method in brief: as §1
[18] = Cytotoxicity against human RPE cells at 10 uM; assay type: cell-based; method in brief: as §1

| SMILES | IC50 [1] | Activity [2] | Activity [3] | Activity [6] | Activity [11] | Activity [13] | Activity [14] | Activity [15] | further results |
| --- | --- | --- | --- | --- | --- | --- | --- | --- | --- |
| COc1c(C)c(CCN(C)C)c2c(c1OC)SSSSS2 | 121 µM | inactive | inactive |  |  |  |  |  |  |
| NCCc1c2c(c3nccc4c3c1Nc1ccccc1-4)OCS2 [LISSOCLINIDINE B] |  |  |  | Active | Dose-dependent effect | Active | Dose-dependent effect | Active | Activity (A9): Not Active; Activity [4]: Dose-dependent effect; Activity [5]: Active; Activity [7]: Active; Activity (HCT-116 [8]): inactive; Activity [9]: Dose-dependent effect; Activity (U2OS): Dose-dependent effect; Activity (HCT-116 [10]): Active; Activity [12]: inactive |
| CSC1=C(CCN)c2nc3ccccc3c3ccnc(c23)C1=O [DIPLAMINE B] | 101 µM |  |  | Active | Dose-dependent effect | Active | Dose-dependent effect | Active |  |
| COc1cc(CCN)c2c(c1OC)SSSSS2 [VARACIN] | > 295 µM | inactive | inactive |  |  |  |  |  |  |
| COc1cc(CCN(C)C)c2c(c1O)SSSSS2 [ISOLISSOCLINOTOXIN B] | 58.6 µM |  |  |  |  |  |  |  | Activity [16]: inactive; Activity [17]: Active; Activity [18]: Toxic |
